Laboratory results from ChEMBL document CHEMBL4024800, “α-Amino-β-carboxymuconate-ε-semialdehyde Decarboxylase (ACMSD) Inhibitors as Novel Modulators of De Novo Nicotinamide Adenine Dinucleotide (NAD+) Biosynthesis” (J Med Chem, 2018).
The source made the active and inactive calls. The calls are words filed in the database; no cut-off is given here.

Assays:
[1] = test system: HepG2; assay: Cytotoxicity against human HepG2 cells assessed as reduction in cell viability after 4 hrs by celltiter-glo assay; assay type: cell-based; conditions: hepg2, 4 h
Summary of the method: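 HepG2 or AML12 cells, 5 × 10^3 per well, exposed to compound for 4 h at 37 °C. Viability read as ATP by CellTiter-Glo luminescence; tamoxifen control.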

[2] = Volume of distribution at steady state in CD1 mouse at 0.5 mg/kg, iv measured up to 24 hrs post dose; assay type: ADME, organism-based; conditions: in vivo, read-out: Vdss
Summary of the method: (§1)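 Mice given 0.5 mg/kg IV in saline containing 5% (v/v) DMSO and 20% (v/v) PEG400; blood pharmacokinetic parameters reported as means.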

[3] = target: Cytochrome P450 3A4 (Homo sapiens, UniProt P08684); assay: Inhibition of recombinant human CYP3A4 expressed in baculosomes expression system using fluorogenic-BOMCC as substrate by fluorescent homogeneous assay; assay type: ADME
Chain of Cytochrome P450 3A4 (P08684 whole entry): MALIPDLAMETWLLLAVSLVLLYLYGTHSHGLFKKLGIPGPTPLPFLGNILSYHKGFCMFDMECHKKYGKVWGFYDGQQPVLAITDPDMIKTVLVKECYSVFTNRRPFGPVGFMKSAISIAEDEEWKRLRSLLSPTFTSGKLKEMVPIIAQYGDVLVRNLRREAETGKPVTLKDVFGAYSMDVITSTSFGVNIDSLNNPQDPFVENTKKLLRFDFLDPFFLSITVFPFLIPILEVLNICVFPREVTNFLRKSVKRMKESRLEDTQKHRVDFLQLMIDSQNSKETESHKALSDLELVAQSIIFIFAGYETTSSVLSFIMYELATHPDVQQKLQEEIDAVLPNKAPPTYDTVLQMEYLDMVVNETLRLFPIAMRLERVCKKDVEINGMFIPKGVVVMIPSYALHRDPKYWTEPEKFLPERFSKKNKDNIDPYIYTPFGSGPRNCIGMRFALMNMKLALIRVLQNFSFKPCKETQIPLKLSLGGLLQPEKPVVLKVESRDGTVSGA
Summary of the method: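 Recombinant CYP baculosomes with fluorogenic substrates, at concentrations below their Km; homogeneous fluorescence read-out, run in triplicate. IC50 classes: <1 μM potent, 1–10 μM moderate, >10 μM weak or none.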

[4] = AUClast in mouse blood at 5 mg/kg, po measured up to 8 hrs post dose; assay type: ADME, organism-based; design: time < 8 hr, dose 5 mg/kg, route oral
Summary of the method: (§2)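 Mice dosed orally at 5 mg/kg in 0.5% (w/v) HPMC in water with 5% (v/v) DMSO; blood, liver and kidney concentrations followed to 8 h. AUC0–8h given in h·ng/mL; parameters reported as means.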

[5] = target: Voltage-gated inwardly rectifying potassium channel KCNH2 (Homo sapiens, UniProt Q12809); assay: Displacement of red fluorescent channel ligand tracer from human ERG expressed in CHO cell membranes
Chain of Voltage-gated inwardly rectifying potassium channel KCNH2 (Q12809 whole entry): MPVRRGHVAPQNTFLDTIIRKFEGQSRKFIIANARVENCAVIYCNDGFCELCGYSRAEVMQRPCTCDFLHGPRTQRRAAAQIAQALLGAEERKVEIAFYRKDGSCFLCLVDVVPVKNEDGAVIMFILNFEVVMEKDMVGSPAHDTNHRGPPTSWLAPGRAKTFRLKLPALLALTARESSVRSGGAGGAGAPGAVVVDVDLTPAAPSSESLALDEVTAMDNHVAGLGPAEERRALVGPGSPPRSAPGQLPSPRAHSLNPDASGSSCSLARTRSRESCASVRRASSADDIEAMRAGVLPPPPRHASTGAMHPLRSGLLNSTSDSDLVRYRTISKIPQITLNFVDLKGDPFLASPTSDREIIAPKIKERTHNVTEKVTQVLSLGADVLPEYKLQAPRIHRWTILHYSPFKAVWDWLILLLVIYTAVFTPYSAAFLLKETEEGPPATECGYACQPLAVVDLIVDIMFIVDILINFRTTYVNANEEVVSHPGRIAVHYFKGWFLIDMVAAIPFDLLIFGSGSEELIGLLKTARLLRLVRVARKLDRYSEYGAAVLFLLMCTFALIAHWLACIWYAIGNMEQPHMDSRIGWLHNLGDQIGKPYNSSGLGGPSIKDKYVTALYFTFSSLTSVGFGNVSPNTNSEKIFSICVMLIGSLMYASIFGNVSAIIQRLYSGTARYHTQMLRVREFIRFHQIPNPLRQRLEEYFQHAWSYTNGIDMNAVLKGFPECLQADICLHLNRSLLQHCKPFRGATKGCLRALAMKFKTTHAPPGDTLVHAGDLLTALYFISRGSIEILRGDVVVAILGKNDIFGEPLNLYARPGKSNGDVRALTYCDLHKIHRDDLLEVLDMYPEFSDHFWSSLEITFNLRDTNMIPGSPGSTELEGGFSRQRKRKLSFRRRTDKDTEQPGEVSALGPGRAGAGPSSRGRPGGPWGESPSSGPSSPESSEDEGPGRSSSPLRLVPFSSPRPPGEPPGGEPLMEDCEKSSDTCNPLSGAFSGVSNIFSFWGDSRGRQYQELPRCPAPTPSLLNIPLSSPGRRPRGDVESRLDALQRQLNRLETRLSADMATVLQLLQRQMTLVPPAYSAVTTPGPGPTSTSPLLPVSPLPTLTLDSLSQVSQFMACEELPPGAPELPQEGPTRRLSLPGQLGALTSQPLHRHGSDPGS
Summary of the method: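 Fluorescence polarisation kit: membranes from CHO cells stably expressing hERG, with a red fluorescent high-affinity tracer; competitors detected by tracer displacement, seen as lowered polarisation. Final DMSO 1%; E-4031 reference.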

[6] = organism: Homo sapiens; assay: Activity at TR (unknown origin)
Summary of the method: (§3)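 Eight-point serial dilutions tested in an in-house AlphaScreen-based nuclear receptor panel; activity derived from nonlinear regression curves.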

[7] = target: T1, Vitamin D3 receptor (Homo sapiens) (UniProt P11473); assay: Activity at VDR (unknown origin); summary of the method: as §3
T1 sequence (whole entry): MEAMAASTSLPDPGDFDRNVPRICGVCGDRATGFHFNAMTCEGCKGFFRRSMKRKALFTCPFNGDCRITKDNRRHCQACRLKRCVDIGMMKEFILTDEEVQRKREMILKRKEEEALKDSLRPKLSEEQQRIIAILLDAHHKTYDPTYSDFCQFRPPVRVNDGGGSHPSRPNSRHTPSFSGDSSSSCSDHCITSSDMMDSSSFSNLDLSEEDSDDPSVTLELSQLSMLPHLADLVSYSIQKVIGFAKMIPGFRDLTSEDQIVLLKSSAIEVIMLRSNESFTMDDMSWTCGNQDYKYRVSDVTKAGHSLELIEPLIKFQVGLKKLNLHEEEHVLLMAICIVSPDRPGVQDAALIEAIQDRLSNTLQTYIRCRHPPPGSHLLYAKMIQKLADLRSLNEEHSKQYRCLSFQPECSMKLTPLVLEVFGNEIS

[8] = Cmax in CD1 mouse at 5 mg/kg, po measured up to 8 hrs after dose; assay type: ADME, organism-based; design: dose 5 mg/kg, route oral; conditions: in vivo; summary of the method: as §2
[9] = target: T2, Bile acid receptor (Homo sapiens) (UniProt Q96RI1); assay: Activity at FXR (unknown origin); summary of the method: as §3
T2 sequence (whole entry): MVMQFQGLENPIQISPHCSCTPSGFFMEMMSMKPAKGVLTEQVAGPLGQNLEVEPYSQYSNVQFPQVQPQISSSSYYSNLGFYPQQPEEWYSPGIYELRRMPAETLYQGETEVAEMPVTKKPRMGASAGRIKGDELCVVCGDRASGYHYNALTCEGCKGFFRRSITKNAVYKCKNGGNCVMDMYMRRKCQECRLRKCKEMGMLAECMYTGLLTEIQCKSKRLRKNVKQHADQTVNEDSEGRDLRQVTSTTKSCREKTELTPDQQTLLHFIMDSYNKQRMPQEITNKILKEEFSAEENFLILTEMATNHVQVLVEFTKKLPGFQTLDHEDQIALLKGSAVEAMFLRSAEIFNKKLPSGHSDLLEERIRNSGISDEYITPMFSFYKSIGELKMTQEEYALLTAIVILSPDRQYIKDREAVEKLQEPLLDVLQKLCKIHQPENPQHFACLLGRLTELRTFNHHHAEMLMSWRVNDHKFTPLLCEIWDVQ

[10] = AUClast in CD1 mouse at 0.5 mg/kg, iv measured up to 24 hrs post dose; assay type: ADME, organism-based; design: dose 0.5 mg/kg, time < 24 hr, route intravenous; conditions: in vivo; summary of the method: as §1
[11] = target: T3, Glucocorticoid receptor (Homo sapiens) (UniProt P04150); assay: Activity at GR (unknown origin); summary of the method: as §3
T3 sequence (whole entry): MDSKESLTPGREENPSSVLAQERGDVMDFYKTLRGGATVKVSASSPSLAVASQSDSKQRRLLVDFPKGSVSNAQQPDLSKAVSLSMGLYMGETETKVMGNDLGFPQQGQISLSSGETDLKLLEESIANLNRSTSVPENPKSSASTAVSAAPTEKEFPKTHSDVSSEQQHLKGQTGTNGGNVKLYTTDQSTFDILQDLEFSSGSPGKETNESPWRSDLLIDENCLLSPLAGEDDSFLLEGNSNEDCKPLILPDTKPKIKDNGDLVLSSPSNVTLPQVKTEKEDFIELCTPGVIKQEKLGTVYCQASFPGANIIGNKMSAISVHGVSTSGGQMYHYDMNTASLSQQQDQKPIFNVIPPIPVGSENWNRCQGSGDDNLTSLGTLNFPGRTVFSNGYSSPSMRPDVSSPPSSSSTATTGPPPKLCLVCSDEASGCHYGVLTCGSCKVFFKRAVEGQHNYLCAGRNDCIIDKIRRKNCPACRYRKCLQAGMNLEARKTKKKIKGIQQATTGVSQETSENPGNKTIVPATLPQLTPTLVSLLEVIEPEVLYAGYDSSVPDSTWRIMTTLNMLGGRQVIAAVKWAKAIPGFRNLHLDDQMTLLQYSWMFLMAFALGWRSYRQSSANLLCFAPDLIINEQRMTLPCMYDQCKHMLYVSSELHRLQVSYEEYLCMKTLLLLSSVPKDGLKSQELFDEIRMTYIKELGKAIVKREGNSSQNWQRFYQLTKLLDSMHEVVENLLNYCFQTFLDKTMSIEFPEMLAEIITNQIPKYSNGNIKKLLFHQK

[12] = test system: Mus musculus; assay: In vivo inhibition of ACMSD in CD1 mouse kidney at 5 mg/kg, po after 0.5 to 2 hrs; assay type: functional, organism-based
Summary of the method: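 CD1 mice dosed orally at 5 mg/kg in 0.5% (w/v) HPMC in water with 5% (v/v) DMSO; kidneys collected at various times, snap-frozen and ground. Tissue powder homogenised in 50 mM Tris pH 7.5, 0.15 M NaCl with protease inhibitors, spun 38 000g 20 min at 4 °C. Supernatant assayed spectrophotometrically with 30 μM 3-hydroxyanthranilic acid; activity normalised to BCA protein. One-way ANOVA with Dunnett's test.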

[13] = Ratio of AUClast in mouse liver to blood at 5 mg/kg, po measured up to 8 hrs post dose
[14] = AUClast in mouse liver at 5 mg/kg, po measured up to 8 hrs post dose; assay type: ADME, organism-based; design: dose 5 mg/kg, time < 8 hr, route oral; summary of the method: as §2

**Q.** Which results are given for N#Cc1c(-c2cccs2)nc(SCc2cccc(CC(=O)O)c2)[nH]c1=O?
**A.** Activity [1]: Non-Toxic; Vd [2]: 0.273 L/kg; IC50 [3]: > 10 µM; AUC(0-t) at 8 h [4]: 12700 ng·h/mL; inhibition (INH) [5]: Not Active; Activity [6]: inactive; Activity [7]: inactive; Cmax [8]: 2570 ng/mL; Activity [9]: inactive; AUC(0-t) at 24 h [10]: 10700 ng·h/mL; Activity [11]: inactive; inhibition [12]: Active; Kp at 8 h [13]: 1.5; AUC(0-t) at 8 h [14]: 19200 ng·h/mL
